Assay outcomes (PubChem BioAssay)
The list is not random: actives were taken first. Their share in the collection is about 4.7%.
SKN-1 block: C. elegans SKN-1 inhibition. C. elegans VP596 Pgst-4::GFP/RFP ratio, acrylamide-induced, 24 h. AID 624304. 360,000 compounds, 0.49% hits. inhibition, % at 21.8 µM;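 active = interference check ratio from 0.5 to 1.5 plus GFP to RFP signal ratio inhibition reaching or exceeding a fixed threshold, cut at about 30% in these data, passing the limit was not always enough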
MT1-MMP act inh: blocks activation of human MT1-MMP; HT1080 RFP-PRO-GFP cells, GFP/RFP ratio fluorescence, overnight; percent of plate control window, DMSO zero; 360,000 compounds, 0.061% hits; AID 651647; GFP/RFP ratio change, % at 20 µM;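 active = GFP/RFP ratio change of at least 30% with cell ATP level not reduced by more than half and red fluorescence within 50% of control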
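Assay system: RFP-PRO-GFP reporter HT1080 cells; read-out basis: GFP/RFP fluorescence ratio; benchmarks: DMSO wells and RFP-L50D-GFP cells; doses: 20 µM single dose, 1% DMSO; schedule: overnight cell settling, then overnight compound exposure, 37 °C, 5% CO2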
ADAM10 inh: inhibits human ADAM10 | O14672 | recombinant ADAM10, EDANS/DABCYL FRET peptide cleavage, 3 h | inhibition, % at 7 µM | 370,000 compounds, 0.62% hits | AID 720582;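 active = inhibition above a per-campaign cutoff equal to the mean of compounds falling between control-based bounds plus 3 SD, cut at about 20% in these data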;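 note: 0% = DMSO wells while the 100% control is not disclosed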
Target sequence (O14672 214-748 limits assumed): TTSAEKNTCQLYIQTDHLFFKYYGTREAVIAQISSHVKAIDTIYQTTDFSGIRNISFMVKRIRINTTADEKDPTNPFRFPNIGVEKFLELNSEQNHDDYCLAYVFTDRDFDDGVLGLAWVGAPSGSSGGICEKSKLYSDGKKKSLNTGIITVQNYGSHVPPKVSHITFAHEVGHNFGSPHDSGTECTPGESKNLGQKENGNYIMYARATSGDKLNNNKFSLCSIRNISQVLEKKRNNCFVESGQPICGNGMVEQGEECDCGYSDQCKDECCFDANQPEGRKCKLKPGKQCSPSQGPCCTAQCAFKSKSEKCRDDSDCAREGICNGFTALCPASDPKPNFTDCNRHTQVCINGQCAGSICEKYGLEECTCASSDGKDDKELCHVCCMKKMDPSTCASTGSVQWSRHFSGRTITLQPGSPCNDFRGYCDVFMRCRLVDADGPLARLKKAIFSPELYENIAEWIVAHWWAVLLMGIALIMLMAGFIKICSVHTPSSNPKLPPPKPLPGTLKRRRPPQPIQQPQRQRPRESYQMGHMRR
MPTP block: permeability transition pore inhibition; isolated mouse mitochondria, Ca2+ swelling absorbance, 30 min; 360,000 compounds, 1.4% hits; inhibition, % at 10 µM; AID 602449;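 active = inhibition of 50% or more, scaled per plate between neutral and stimulator controls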;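 note: 0% = DMSO wells given calcium and 100% = 1 mM EGTA wells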
NR3A LBD binder: modulates the human NR3A ligand-binding domain; NR3A LBD differential scanning fluorimetry, Tm shift; 0% = protein alone, 100% = glycine-bound protein; Tm shift relative to glycine control, % at 25 µM; 340,000 compounds, 2.5% hits; AID 1259313;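 active = melting temperature shift of at least 10% of the positive control shift, at one fixed dose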
ADAM17 inh: inhibitors of human ADAM17. 370,000 compounds, 0.83% hits. inhibition, % at 6.95 µM. P78536. AID 720648. recombinant ADAM17, EDANS/DABCYL FRET peptide cleavage;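 active = inhibition above the mean of compounds lying between control limits plus 3 SD, set per campaign, cut at about 8.5% in these data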;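 note: 0% = DMSO-only wells as the low control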
Rh123 counter: Rhodamine 123 counter-screen of mitochondrial pore hits; shares compounds with MPTP block; isolated mitochondria, membrane potential, Rhodamine 123 fluorescence; inhibition, % at 10 µM; 5,000 compounds, 78% hits; AID 624504; in the data active = inhibition above about 22%;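 note: 0% = DMSO vehicle and 100% = positive control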
MPTP abs DR: dose response confirmation of mitochondrial permeability transition pore inhibitors; shares compounds with MPTP block; isolated mitochondria swelling, absorbance; IC50, µM; 780 compounds, 58% hits; in the data active = IC50 below about 20 µM
MPTP cs DR: active in counter-screen for permeability transition pore inhibitors; AID 651564; shares compounds with MPTP block; IC50, µM; 780 compounds, 49% hits; isolated mitochondria counterscreen, fluorescence read-out; in the data active = IC50 below about 80 µM
The depositor's hits bear a star; i = inactive; . = no result given.

SMILES	SKN-1 block	MT1-MMP act inh	ADAM10 inh	MPTP block	NR3A LBD binder	ADAM17 inh	Rh123 counter	others
Clc1ccc(NCc2cccnc2)cc1	10.0	2.8	-7.4	2.2	2.1	-4.1	.
O=C(/C(Br)=C/Nc1cc(Cl)ccc1Cl)C(F)(F)F	2.9	3.7	-7.0	95.9*	-3.3	2.9	93.5*
CC(C)c1ccc2c(c1)CC[C@H]1[C@](C)(CN)CCC[C@]21C	13.9	-5.4	-8.3	88.4*	0.3	-8.0	-4.6	MPTP abs DR=>100;MPTP cs DR=>80
FC(F)(F)c1cccc(NC(=S)Nc2ccc(Cl)cc2Cl)c1	-2.4	1.2	-9.3	98.3*	6.9	-4.4	108.6*
S=C(NCc1cccc(Cl)c1)NC1CCCCC1	-2.1	5.5	5.8	77.3*	-4.9	1.8	67.0*
Cc1[nH]c2ccc(C(=O)NCCCN3CCN(C)CC3)cc2c1C	2.0	0.1	-9.4	-1.7	8.1	-1.9	.
COc1ccc2c(c1)C=C(CN1CCC(CO)(CCc3ccccc3)CC1)CO2	9.4	-3.9	-5.4	0.2	-1.1	-3.8	.
Cc1cccc(NC(=O)c2nc[nH]c2C(=O)NCCCCCNC(=O)OC(C)(C)C)c1	7.1	-0.1	-2.0	-1.8	-9.9	-0.3	.
O=C1C=C(O)c2cccc(O)c2C1=O	5.3	4.6	-3.3	6.8	-1.8	-1.6	.
COc1ccc(-c2csc(NC(=O)c3ccccc3NS(=O)(=O)c3ccc(C)cc3)n2)cc1	2.1	-16.6	-17.3	104.0*	28.5*	-14.9	6.3
O=C(N/N=C/c1cc([N+](=O)[O-])cc(Br)c1O)C12CC3CCC(CC(C3)C1)C2	3.3	-3.2	-5.3	83.9*	0.4	-4.5	27.7*
O=C(NC1CC1)c1cc(F)c(F)cc1Cl	-2.8	-2.7	4.8	-0.7	-2.8	-2.3	.
Cc1ccc(Sc2ccc(NC(=O)CCl)cc2)cc1C	4.2	-9.4	3.7	51.8*	-4.9	2.4	20.7*
O=C(NCCCc1ccccc1)Nc1cccc(Cl)c1	7.1	3.7	8.8	70.1*	7.3	2.6	95.0*
COC(=O)c1ccc2nc(Nc3nc4c(F)cc(F)cc4s3)sc2c1	12.4	-8.0	-98.1	101.1*	22.1*	-40.1	64.1*
CCCCCCc1cc2cc(C(=O)NC)c(=N)oc2cc1O	10.6	-18.5	i	95.9*	-7.0	-196.8	90.9*
Cc1ccc(SC(C)C(=O)Nc2c(C)n(C)n(-c3ccccc3)c2=O)cc1 (configuration not stated)	-5.0	0.2	-0.6	-1.2	-0.7	1.3	.
CCOC(=O)N1CCN(S(=O)(=O)c2ccc(C(=O)Nc3nc4ccc(F)cc4s3)cc2)CC1	9.6	2.1	-1.5	62.4*	0.5	0.0	1.0	MPTP abs DR=i;MPTP cs DR=6.35*
CN(C)C(CNc1ccc(C(F)(F)F)cn1)c1ccccc1 (configuration not stated)	21.4	-2.8	-2.7	68.0*	2.7	2.0	-3.9	MPTP abs DR=i;MPTP cs DR=>80
O=C(CCc1ccccc1)N[C@H]1[C@@H](OC(=O)c2ccco2)CCC[C@]12C(=O)N(Cc1ccccc1)c1ccccc12	.	.	5.0	.	.	3.7	.
CCC(C)n1c(SCC(=O)Nc2ccccc2C(F)(F)F)nc2ccsc2c1=O (configuration not stated)	10.5	-1.1	4.1	2.8	0.1	0.1	.
N#C/C(=C\c1cn(-c2ccccc2)nc1-c1ccccc1)S(=O)(=O)c1ccccc1	2.4	0.2	-6.4	2.6	3.0	0.1	.
CC1=C([N+](=O)[O-])C(c2ccccc2)C2=C(N1)c1ccccc1C2=O (configuration not stated)	-4.4	13.2	5.4	87.8*	0.4	1.1	65.3*
Cn1ncc(SCc2ccccc2)c(Cl)c1=O	13.0	-2.3	-2.2	57.9*	0.2	2.7	21.7*
